# Results collected from several papers.
# Lines come from different studies, so protocols differ.
# Target: Cholinesterase (BCHE, Homo sapiens, UniProt P06276)
# Observed: enzyme activity
# Action: inhibitor
SMILES,method,medium,IC50
CS(=O)(=O)n1cc(Br)c(=O)[nH]c1=O,Ellman,,195 nM
C=CCn1c2cc(OC(=O)CCCCN3CCN(Cc4cccc(Cl)c4)CC3)ccc2c2ccnc(C)c21,Ellman,,568 nM
CC(C)c1ccccc1OP(=O)(Oc1ccccc1C(C)C)Oc1ccccc1C(C)C,,liver microsomes,> 20 µg/mL
CC(=O)n1ccc(=O)[nH]c1=O,Ellman,,270 nM
C=CCn1c2cc(OC(=O)CCCCN3CCN(Cc4ccc(C(F)(F)F)cc4)CC3)ccc2c2ccnc(C)c21,Ellman,,204 nM
Clc1ccc(Nc2nc3ccccc3c3[nH]c(C4CCCCC4)nc23)cc1Cl,,,4910 nM
O=c1[nH]cc(Br)c(=O)[nH]1,Ellman,,292 nM
CC(C)c1ccc(OP(=O)(Oc2ccc(C(C)C)cc2)Oc2ccc(C(C)C)cc2)cc1,,liver microsomes,> 20 µg/mL
C#CCN(C)c1nc(NCCCC2CCN(Cc3ccccc3)CC2)c(C#N)cc1C#N,Ellman,,1680 nM
Cn1ccc(=O)n(C)c1=O,Ellman,,544 nM
Cc1ccccc1OP(=O)(Oc1ccccc1C)Oc1ccccc1C,,,~330 nM
C=CCn1c2cc(OC(=O)CCCCN3CCN(Cc4ccc(Cl)cc4)CC3)ccc2c2ccnc(C)c21,Ellman,,674 nM
